The results in this text go back to ChEMBL document CHEMBL1949640, “Discovery of substituted biphenyl oxazolidinone inhibitors of cholesteryl ester transfer protein” (ACS Med Chem Lett, 2011).

Data set [1] concerns the target T1, Cholesteryl ester transfer protein (Homo sapiens, UniProt P11597).
T1 sequence (P11597 whole entry): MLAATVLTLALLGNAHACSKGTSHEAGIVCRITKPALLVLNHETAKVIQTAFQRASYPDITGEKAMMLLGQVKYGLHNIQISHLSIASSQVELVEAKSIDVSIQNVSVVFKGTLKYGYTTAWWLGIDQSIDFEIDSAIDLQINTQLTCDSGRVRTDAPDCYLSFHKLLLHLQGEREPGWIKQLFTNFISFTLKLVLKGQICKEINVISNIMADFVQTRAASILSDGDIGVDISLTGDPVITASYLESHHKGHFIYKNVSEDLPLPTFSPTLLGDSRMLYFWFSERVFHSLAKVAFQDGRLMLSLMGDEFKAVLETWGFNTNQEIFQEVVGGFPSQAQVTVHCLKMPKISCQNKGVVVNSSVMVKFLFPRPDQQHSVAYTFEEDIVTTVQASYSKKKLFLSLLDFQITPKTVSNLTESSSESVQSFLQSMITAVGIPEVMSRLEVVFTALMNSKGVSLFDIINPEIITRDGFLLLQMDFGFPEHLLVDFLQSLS
Description: Inhibition of CETP-mediated BODIPY-labeled cholesteryl ester transfer after 45 mins by FRET analysis. The method in brief:
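Fluorescence transfer assay of cholesteryl ester transfer by CETP. IC50 taken from 10-point titrations, reported as the average of three or more titrations, the average of two, or a single titration.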

Data set [2] addresses T2, Cholesteryl ester transfer protein (Homo sapiens) (UniProt P11597).
T2 sequence (whole entry): T1 sequence (P11597 whole entry)
Description: Inhibition of CETP-mediated BODIPY-labeled cholesteryl ester transfer at 100 uM after 45 mins by FRET analysis.

Data set [3] is described as follows: (§1) Clearance in mouse. Particulars: in vivo. It counts as ADME, organism-based.
Data set [4] in a line: Volume of distribution in mouse. Particulars: in vivo. It counts as ADME, organism-based.
Data set [5] is described as follows: Oral bioavailability in mouse. It counts as ADME, organism-based. Particulars: in vivo.
The species named for the next data set is Mus musculus. The data set is described as §1. It counts as ADME, organism-based. The settings on record: in vivo.

Molecules are shown by their SMILES. A value given as a limit tells only on which side of the number the result lay.

Broadly, the IC50 is the concentration that gives 50% inhibition. Low values mean greater potency in that assay, high ones weaker potency in that assay. `COc1ccc(C(C)C)cc1-c1ccc(C(F)(F)F)cc1CN1CC(c2cc(C(F)(F)F)cc(C(F)(F)F)c2)OC1=O` (racemic) registered an IC50 in data set [1] of 0.133 µM.
On the same count and under the same terms, next, `COc1ccc(C(C)C)cc1-c1ccc(C(F)(F)F)cc1CN1C[C@@H](c2ccccc2)OC1=O`: 0.293 µM.
One may read the inhibition as the percentage by which the read-out fell short of the control. Low values mean little suppression, high ones strong suppression. The compound `COc1ccc(C(C)C)cc1-c1ccc(C(F)(F)F)cc1CN1C[C@H](c2cc(C(F)(F)F)cc(C(F)(F)F)c2)OC1=O` yielded an inhibition in data set [2] of under 50%.
Take `COc1ccc(C(C)C)cc1-c1ccc(C(F)(F)F)cc1CN1C(=O)OCC1c1cc(C(F)(F)F)cc(C(F)(F)F)c1` (racemic): 14.2 µM corresponded to half-maximal inhibition in data set [1] (IC50).
A word on the clearance: it is the volume of plasma or blood freed of the substance per unit of time. Higher therefore signals a high capacity for elimination. In general, Vd refers to the apparent volume that relates the amount in the body to the concentration in plasma or blood. Low values mean confinement near the circulation, high ones extensive tissue distribution. Usually bioavailability stands for dose-corrected exposure relative to a reference, in per cent. Low values mean poor availability, high ones good availability. In data set [3], `COC(=O)N(Cc1cc(C(F)(F)F)cc(C(F)(F)F)c1)Cc1cc(C(F)(F)F)ccc1-c1cc(C(C)C)ccc1OC` gave a clearance of 12.8 mL/min/kg. This compound yielded a distribution volume (Vd) in data set [4] of 3.3 L/kg. In data set [5], this compound displayed a bioavailability of 5%.
Regarding `COC(=O)N(Cc1ccccc1)Cc1cc(C(F)(F)F)ccc1-c1cc(C(C)C)ccc1OC`, in data set [1], inhibition was half-maximal at 27.3 µM (IC50).
Still for that read-out and setting: next, `COc1ccc(C(C)C)cc1-c1ccc(C(F)(F)F)cc1CN1C[C@H](c2ccccc2)OC1=O`: 37.2 µM.
For `COc1ccc(C(C)C)cc1-c1ccc(C(F)(F)F)cc1CN1C[C@@H](c2cc(C(F)(F)F)cc(C(F)(F)F)c2)OC1=O`, the clearance in the data set filed under Mus musculus is 31.6 mL/min/kg. The Vd in data set [4] came out at 3.4 L/kg. Besides, in data set [5], the bioavailability came out at 4%.
